# According to PMC3461514 (The Journal of Cell Biology, 2012):
# Ends that are not written are not given here.
# What was measured:
# zebrafish embryos = experiment: Zebrafish dilated heart phenotype after San MO and cRNA coinjection; type: in vivo, Danio rerio (zebrafish); conditions: 1 ng MO injected alone at one-cell stage, scored at 48 hpf
# KRIT1 FERM domain = KRIT1 FERM domain (Homo sapiens, UniProt O00522); type: binding; conditions: GFP-KRIT1 F123 from HEK293 cell lysates, immunoblot
# HUVECs = experiment: Myosin light chain phosphorylation; type: cell-based, human; conditions: siRNA-resistant KRIT1 coexpressed with anti-KRIT1 siRNA in HUVECs, immunoblot
# Summary of the method: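 HUVECs were kept in supplemented EC medium and nucleofected with anti-KRIT1 siRNA, alone or together with cDNA for WT or L717,721A KRIT1. Phospho-myosin light chain was then assessed by immunoblotting.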
# HUVEC = experiment: Immunofluorescence localization of HA-KRIT1 at EC-cell junctions; type: cell-based, human; conditions: HA-tagged KRIT1 transfected HUVECs, 24 h, colocalization with VE-cadherin
# Summary of the method: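 HUVECs in supplemented EC medium, nucleofected with HA-KRIT1 WT or L717,721A, plated on fibronectin-coated coverslips at ~90% confluence, grown 24 h; fixed 3.7% PFA 30 min, 0.2% Triton X-100 5 min, 10% goat serum block 1 h; mouse anti-HA plus rabbit anti-VE-cadherin 3 h RT, Alexa 488/568 secondaries 1 h; spinning-disk confocal, 40× oil, z-slices; ≥3 independent experiments.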
# Chain of KRIT1 FERM domain (O00522 420-734 limits assumed): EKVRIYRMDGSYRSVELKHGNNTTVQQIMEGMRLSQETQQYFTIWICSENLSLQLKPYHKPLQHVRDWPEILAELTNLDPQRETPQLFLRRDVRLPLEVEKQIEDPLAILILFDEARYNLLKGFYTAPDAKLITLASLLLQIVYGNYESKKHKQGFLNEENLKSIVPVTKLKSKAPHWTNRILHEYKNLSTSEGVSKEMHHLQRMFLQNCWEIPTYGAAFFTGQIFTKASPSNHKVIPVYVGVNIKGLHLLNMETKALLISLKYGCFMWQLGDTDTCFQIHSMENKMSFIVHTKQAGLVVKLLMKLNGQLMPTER
substance,measurement,setting,value
"5′-TTGAAGTCTCACTTTTGTCTCCATG-3′ (morpholino, further chemistry not given here) [San MO]","heart dilation, zebrafish embryos",zebrafish embryos,95%
HEG1 C26 NAFA (SRHSCIFPGQYAPSAISDESRRRDYF; not fully specified),KRIT1 binding,KRIT1 FERM domain,no effect on KRIT1 binding
KRIT1: HA-tagged full-length wild-type human KRIT1 expressed in HUVECs,effect on increased myosin light chain phosphorylation caused by KRIT1 silencing,HUVECs,reversed this effect
same,localization at EC-cell junctions,HUVEC,localized at EC–cell junctions
